From ChEMBL document CHEMBL3351723, “New derivatives of lupane triterpenoids disturb breast cancer mitochondria and induce cell death” (Bioorg Med Chem, 2014)
Calls of active or inactive are those of the source. The rule behind the calls is not given here.

Assays:
[1] = Cell cycle arrest against human Hs578T cells assessed as decrease in cells at S phase at 0.5 ug/ml after 24 to 48 hrs by propidium iodide staining based flow cytometry; assay type: functional; conditions: Hs-578T
Procedure, shortened: (§1)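 Log-phase Hs578T cells exposed 24 and 48 h to 0.5 μg/ml. Adherent plus floating cells fixed in cold 70% ethanol, kept overnight at -20°C, washed into PBS-T (132 mM NaCl, 4 mM KCl, 1.2 mM NaH2PO4, 0.1% Tween). Treated with 20 μg/ml RNase for 45 min at 37°C, then propidium iodide for 30 min at 37°C. Phase percentages read by flow cytometry. Mean ± SEM, 5 experiments.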

BJ = experiment: Cytotoxicity against human BJ cells at 0.125 to 2 ug/ml after 1 to 5 days by sulforhodamine B assay; assay type: cell-based
Procedure, shortened: (§2)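 Non-tumor cells seeded at 2×10^4 cells/ml and treated 24 h after seeding, in high-glucose DMEM with pyruvate, 10% FBS and penicillin-streptomycin, 37°C, 5% CO2. Compound exposure 0.125–2 μg/ml for 1, 3 and 5 days, with vehicle controls. Cells fixed and stained with sulforhodamine B for total cell mass. Data given as % of untreated control at each time point; five independent experiments.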

[2] = Cell cycle arrest against human Hs578T cells assessed as increase in cells at G0/G1 phase at 0.5 ug/ml after 24 to 48 hrs by propidium iodide staining based flow cytometry; assay type: functional; conditions: Hs-578T; procedure, shortened: as §1
Hs-578T [3] = experiment: Cytotoxicity against human Hs578T cells at 0.125 to 2 ug/ml incubated for 6 hrs folowed by drug wash out and fresh medium addition and measured 5 days after wash out; assay type: functional, cell-based
[4] = Cytotoxicity against human MCF12A cells at 0.125 to 2 ug/ml after 1 to 5 days by sulforhodamine B assay; assay type: cell-based; conditions: mcf-12a; procedure, shortened: as §2
[5] = Cell cycle arrest against human Hs578T cells assessed as decrease in cells at G2/M phase at 0.5 ug/ml after 24 to 48 hrs by propidium iodide staining based flow cytometry; assay type: functional; conditions: Hs-578T; procedure, shortened: as §1
MDA-MB-231 [6] = experiment: Cytotoxicity against human MDA-MB-231 cells at 0.125 to 2 ug/ml after 1 to 5 days by sulforhodamine B assay in presence of taxol; assay type: functional, cell-based
MCF7 [7] = experiment: Cytotoxicity against human MCF7 cells at 0.125 to 2 ug/ml after 1 to 5 days by sulforhodamine B assay in presence of taxol; assay type: functional, cell-based
Hs-578T [8] = experiment: Cytotoxicity against human Hs578T cells at 0.125 to 2 ug/ml after 1 to 5 days by sulforhodamine B assay in presence of taxol; assay type: functional, cell-based
Hs-578T [9] = experiment: Cytotoxicity against human Hs578T cells at 0.125 to 2 ug/ml after 1 to 5 days by sulforhodamine B assay; assay type: functional, cell-based
Procedure, shortened: (§3)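 Sulforhodamine B growth assay in high-glucose DMEM with 10% FBS. Cancer cells seeded at 1×10^4 cells/ml; compound (0.125–2 μg/ml) added 24 h after seeding and left for 1, 3 or 5 days. Cells fixed, total mass stained. Expressed as % of untreated cells at the same time point. Mean ± SEM, five independent experiments.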

MCF7 [10] = experiment: Cytotoxicity against human MCF7 cells at 0.125 to 2 ug/ml after 1 to 5 days by sulforhodamine B assay; assay type: functional, cell-based; procedure, shortened: as §3
MDA-MB-231 [11] = experiment: Cytotoxicity against human MDA-MB-231 cells at 0.125 to 2 ug/ml after 1 to 5 days by sulforhodamine B assay; assay type: functional, cell-based; procedure, shortened: as §3

C=C(C)[C@@H]1CC[C@]2(COC(=O)C[n+]3ccc(C)cc3C)CC[C@]3(C)[C@H](CC[C@@H]4[C@@]5(C)CC[C@H](OC(=O)C[n+]6ccc(C)cc6C)C(C)(C)[C@@H]5CC[C@]43C)[C@@H]12.[Cl-].[Cl-]
inhibition [1]: Active
Activity (BJ): Toxic
G0/G1 cell cycle arrest [2]: Active
inhibition (Hs-578T [3]): Active
Activity [4]: Toxic

C=C(C)[C@@H]1CC[C@]2(COC(=O)C(C)[n+]3ccc(N(C)C)cc3)CC[C@]3(C)[C@H](CC[C@@H]4[C@@]5(C)CC[C@H](OC(=O)C(C)[n+]6ccc(N(C)C)cc6)C(C)(C)[C@@H]5CC[C@]43C)[C@@H]12.[Cl-].[Cl-] (some centres not stated)
inhibition [5]: Active
inhibition (MDA-MB-231 [6]): Active
inhibition [1]: Active
Activity (BJ): Toxic
inhibition (MCF7 [7]): Active
Activity [2]: Active
inhibition (Hs-578T [8]): Active
inhibition (Hs-578T [3]): Active
Activity [4]: Toxic

C=C(C)[C@@H]1CC[C@]2(COC(=O)CCC[n+]3ccc(N(C)C)cc3)CC[C@]3(C)[C@H](CC[C@@H]4[C@@]5(C)CC[C@H](OC(=O)CCC[n+]6ccc(N(C)C)cc6)C(C)(C)[C@@H]5CC[C@]43C)[C@@H]12.[Br-].[Br-]
inhibition [1]: Active
Activity (BJ): Toxic
inhibition (Hs-578T [9]): Active
Activity [2]: Active
inhibition (MCF7 [10]): Active
inhibition (MDA-MB-231 [11]): Active
inhibition (Hs-578T [3]): Active
Activity [4]: Toxic
